ChEMBL document CHEMBL1121372, “Synthesis and antihypertensive activity of 5-amino-2-pyridinecarboxylic acid derivatives” (1980)
Active and inactive are the calls of the source. The calls are words filed in the database; no cut-off is given here.

Assays:
[1] = tested on: Rattus norvegicus; test: The compound was tested for antihypertensive effect in spontaneously hypertensive rat (SHR), expressed as fall in blood pressure (BP) at 100 mg/kg dose given orally; type: functional; conditions: route oral
How it was run: (§1)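 Male SHR, about 16 weeks old, with systolic pressure above 150 mmHg, held in restraint cages. Tail-cuff occlusion was raised to 250 mmHg and then lowered, after 1 h acclimation and at least 3 baseline readings. Dosing was by daily gavage in 3% cornstarch/5% PEG-400/Tween 80 for 2 or 4 days, with 4–6 rats per drug. Readings at 1, 2, 3 and 24 h; peak fall reported.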

[2] = tested on: Rattus norvegicus; test: The compound was tested for antihypertensive effect in spontaneously hypertensive rat (SHR), expressed as fall in blood pressure (BP) at 50 mg/kg dose given orally; Inactive; type: functional, organism-based; set-up: dose 50 mg/kg; how it was run: as §1
[3] = tested on: Rattus norvegicus; test: Antihypertensive effect in spontaneously hypertensive rat (SHR), expressed as fall in blood pressure (BP) at 50 mg/kg dose given orally; type: functional; conditions: route oral; how it was run: as §1
[4] = tested on: Rattus norvegicus; test: The compound was tested for antihypertensive effect in spontaneously hypertensive rat (SHR), expressed as fall in blood pressure (BP) at 50 mg/kg dose given orally; (3/3 dead); type: functional
[5] = tested on: Rattus norvegicus; test: The compound was tested for antihypertensive effect in spontaneously hypertensive rat (SHR), expressed as fall in blood pressure (BP) at 50 mg/kg dose given per orally; type: functional; conditions: route oral; how it was run: as §1
[6] = tested on: Canis familiaris; test: Antihypertensive activity in unanesthetized renal hypertensive dogs measured as mean Blood Pressure at 100 mg per kg dose after peroral administration on day1; type: functional, Canis lupus familiaris; set-up: unit not given beside the values; conditions: route oral
How it was run: (§2)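 Renal hypertensive dogs, unanesthetized. Test compound given orally once daily as a solid in a gelatin capsule. Blood pressure was taken at 1.5, 3, 6 and 24 h after each daily dose. Activity is the maximum change in mean blood pressure or heart rate over each daily session. Values are mean ± SE, with significance marked at p < 0.05.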

[7] = tested on: Canis familiaris; test: Antihypertensive activity in unanesthetized renal hypertensive dogs measured as mean Blood Pressure at 100 mg per kg dose after peroral administration on day 3; type: functional, Canis lupus familiaris; conditions: route oral; how it was run: as §2
[8] = tested on: Canis familiaris; test: Antihypertensive activity in unanesthetized renal hypertensive dogs measured as Heart Rate (HR) (beats/min) at 100 mg per kg dose after peroral administration on day1 (p<0.05); type: functional, Canis lupus familiaris; conditions: route oral; how it was run: as §2
[9] = tested on: Rattus norvegicus; test: The compound was tested for antihypertensive effect in spontaneously hypertensive rat (SHR), expressed as fall in blood pressure (BP) at 25 mg/kg dose given orally; type: functional; conditions: route oral; how it was run: as §1
[10] = tested on: Canis familiaris; test: Antihypertensive activity in unanesthetized renal hypertensive dogs measured as Heart Rate (HR) (beats/min) at 100 mg per kg dose after peroral administration on day 2; type: functional, Canis lupus familiaris; conditions: route oral; how it was run: as §2
[11] = tested on: Canis familiaris; test: Antihypertensive activity in unanesthetized renal hypertensive dogs measured as mean Blood Pressure at 100 mg per kg dose after peroral administration on day 4; type: functional, Canis lupus familiaris; conditions: route oral; how it was run: as §2
[12] = tested on: Canis familiaris; test: Antihypertensive activity in unanesthetized renal hypertensive dogs measured as Heart Rate (HR) (beats/min) at 100 mg per kg dose after peroral administration on day 4; type: functional, Canis lupus familiaris; conditions: route oral; how it was run: as §2
[13] = tested on: Rattus norvegicus; test: The compound was tested for antihypertensive effect in spontaneously hypertensive rat (SHR), expressed as fall in blood pressure (BP) at 10 mg/kg dose given orally; type: functional; conditions: route oral
[14] = tested on: Canis familiaris; test: Antihypertensive activity in unanesthetized renal hypertensive dogs measured as mean Blood Pressure at 100 mg per kg dose after peroral administration on day 2; type: functional, Canis lupus familiaris; conditions: route oral; how it was run: as §2
[15] = tested on: Canis familiaris; test: Antihypertensive activity in unanesthetized renal hypertensive dogs measured as Heart Rate (HR) (beats/min) at 100 mg per kg dose after peroral administration on day 3 p<0.05; type: functional, Canis lupus familiaris; conditions: route oral; how it was run: as §2
[16] = tested on: Canis familiaris; test: Antihypertensive activity in unanesthetized renal hypertensive dogs measured as Heart Rate (HR) (beats/min) at 100 mg per kg dose after peroral administration on day1; type: functional, Canis lupus familiaris; conditions: route oral; how it was run: as §2
[17] = tested on: Canis familiaris; test: Antihypertensive activity in unanesthetized renal hypertensive dogs measured as mean Blood Pressure at 100 mg per kg dose after peroral administration on day 2 (p<0.05); type: functional, Canis lupus familiaris; conditions: route oral; how it was run: as §2
[18] = tested on: Canis familiaris; test: Antihypertensive activity in unanesthetized renal hypertensive dogs measured as Heart Rate (HR) (beats/min) at 100 mg per kg dose after peroral administration on day 2 (p<0.05); type: functional, Canis lupus familiaris; conditions: route oral; how it was run: as §2
[19] = tested on: Rattus norvegicus; test: The compound was tested for antihypertensive effect in spontaneously hypertensive rat (SHR), expressed as fall in blood pressure (BP) at 100 mg/kg dose given orally; Inactive; type: functional, organism-based; set-up: dose 100 mg/kg; how it was run: as §1
[20] = tested on: Canis familiaris; test: Antihypertensive activity in unanesthetized renal hypertensive dogs measured as mean Blood Pressure at 60 mg per kg dose after peroral administration on day1; type: functional, Canis lupus familiaris; conditions: route oral
How it was run: (§3)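 Renal hypertensive dogs, unanesthetized. Drug given orally once daily as solid in gelatin capsule. Blood pressure and heart rate read at 1.5, 3, 6 and 24 h after each dose. Value is the maximum change over the daily monitored session, mean ± SE. MBP in mm Hg, HR in beats/min, p < 0.05 flagged.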

[21] = tested on: Canis familiaris; test: Antihypertensive activity in unanesthetized renal hypertensive dogs measured as Heart Rate (HR) (beats/min) at 60 mg per kg dose after peroral administration on day 2; type: functional, Canis lupus familiaris; conditions: route oral; how it was run: as §3
[22] = tested on: Canis familiaris; test: Antihypertensive activity in unanesthetized renal hypertensive dogs measured as mean Blood Pressure at 60 mg per kg dose after peroral administration on day 2; type: functional, Canis lupus familiaris; conditions: route oral; how it was run: as §3
[23] = tested on: Canis familiaris; test: Antihypertensive activity in unanesthetized renal hypertensive dogs measured as Heart Rate (HR) (beats/min) at 60 mg per kg dose after peroral administration on day 3; type: functional, Canis lupus familiaris; conditions: route oral; how it was run: as §3
[24] = tested on: Canis familiaris; test: Antihypertensive activity in unanesthetized renal hypertensive dogs measured as Heart Rate (HR) (beats/min) at 60 mg per kg dose after peroral administration on day1; type: functional, Canis lupus familiaris; conditions: route oral; how it was run: as §3
[25] = tested on: Canis familiaris; test: Antihypertensive activity in unanesthetized renal hypertensive dogs measured as mean Blood Pressure at 60 mg per kg dose after peroral administration on day 3; type: functional, Canis lupus familiaris; conditions: route oral; how it was run: as §3
[26] = tested on: Rattus norvegicus; test: The compound was tested for antihypertensive effect in spontaneously hypertensive rat (SHR), expressed as fall in blood pressure (BP) at 50 mg/kg dose given orally; type: functional; conditions: route oral; how it was run: as §1

O=C(O)c1ccc(N(Cc2cccc(Cl)c2)Cc2cccc(Cl)c2)cn1
BP [1]: >20 mmHg

N#Cc1ccc(NCc2ccc(F)cc2)cn1
BP [2]: inactive

COc1ccc(CNc2ccc(C(=O)O)nc2)cc1F
BP [3]: >20 mmHg

CC(C)(C)c1ccc(CNc2ccc(C(=O)O)nc2)cc1
BP [3]: <20 mmHg

CN(Cc1cccc(Oc2ccccc2)c1)c1ccc(C(=O)O)nc1
BP [3]: >20 mmHg

CCNC(=O)c1ccc(NCc2ccc(F)cc2)cn1
BP [2]: inactive

OCc1ccc(NCc2ccc(F)cc2)cn1
BP [3]: >80 mmHg

NC(=O)c1ccc(CNc2ccc(C(=O)O)nc2)cc1
BP [3]: <20 mmHg

COc1cccc(CN(C)c2ccc(C(=O)O)nc2)c1
BP [3]: >20 mmHg

Fc1ccc(CNc2ccc(C3N=NN=N3)nc2)cc1
BP [3]: >60 mmHg

O=C(O)c1ccc(NCc2cccc(Oc3ccccc3)c2)cn1
BP [3]: >20 mmHg

O=C(O)c1ccc(NCCc2ccccc2)cn1
BP [3]: >20 mmHg

O=C(O)c1ccc(Nc2ccccc2)cn1
BP [2]: inactive

O=C(O)c1ccc(NCC2CCCCC2)cn1
BP [4]: >20 mmHg

O=C(O)c1ccc(NCc2ccncc2)cn1
BP [3]: >20 mmHg

O=C(O)c1ccc(NCc2ccc(Cl)c(Cl)c2)cn1
BP [3]: <20 mmHg

CCC(=O)N(Cc1cccc(Cl)c1)c1ccc(C(=O)O)nc1
BP [1]: <20 mmHg

CCCCNc1ccc(C(=O)OC)nc1
BP [5]: <20 mmHg

Cc1cccc(CN(C)c2ccc(C(=O)O)nc2)c1
BP [3]: >20 mmHg

COC(=O)c1ccc(NCc2ccc(Cl)cc2)cn1
BP [1]: >60 mmHg

O=C(O)c1ccc(NCc2ccccc2)cn1
BP [3]: >80 mmHg | MBP [6]: -32 | MBP [7]: -13 | HR [8]: 74 | BP [9]: >60 mmHg | HR [10]: 61 | MBP [11]: -6 | HR [12]: 48 | BP [13]: >40 mmHg | MBP [14]: -14 | HR [15]: 52

CN(C)C(=O)c1ccc(NCc2ccc(F)cc2)cn1
BP [3]: >60 mmHg | Maximum change in heart rate [16]: 20 | MBP [17]: -67 | HR [18]: 112

CCC(=O)Nc1ccc(C(=O)O)nc1
BP [19]: inactive

O=C(Nc1ccc(C(=O)O)nc1)c1ccccc1
BP [1]: >20 mmHg

O=C(O)c1ccc(NCc2ccccc2Cl)cn1
BP [1]: >60 mmHg

CCCCc1ccc(C(=O)O)nc1 [FUSARIC ACID]
MBP [20]: -50 | HR [21]: 35 | MBP [22]: -45 | HR [23]: 33 | HR [24]: 32 | BP [1]: >60 mmHg | MBP [25]: -30

O=C(O)c1ccc(NCc2ccc(Cl)cc2)cn1
BP [1]: >40 mmHg

O=C(O)c1ccc(NCc2cccc(C(F)(F)F)c2)cn1
BP [1]: >60 mmHg

Cc1nc(C(=O)O)ccc1NCc1cccc(Cl)c1
BP [3]: >20 mmHg

O=C(O)c1ccc(NCc2ccccc2F)cn1
BP [3]: >40 mmHg

CC(Nc1ccc(C(=O)O)nc1)c1ccc(F)cc1 (stereo unspecified)
BP [26]: >40 mmHg

NNC(=O)c1ccc(NCc2ccc(F)cc2)cn1
BP [3]: >40 mmHg
